# High-throughput results as filed in PubChem BioAssay.
# Sampled rows, rich in hits. Any-hit rate of the full collection: about 4.8%.
# Jurkat NFkB inh – inhibitors of the PMA/ionomycin-induced NF-kB reporter in Jurkat cells | 0.53% of 330,000 active | PMA/ionomycin-induced NF-kB luciferase reporter, luminescence | inhibition, % at 4 µM; in the data active = inhibition above about 50%
# HSF1 activator – increases HSF-1 driven luciferase reporter signal | NIH3T3-HGL HSF-1 luciferase reporter, MG132, 8 h; 100% = twice DMSO control signal | activation, % at 9 µM | 1.7% of 300,000 active;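 active = mean replicate activation of at least 50% with a set share of replicates each reaching 50%; inconclusive = only one of those two conditions met; inactive = mean below 50% and too few replicates reaching it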;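 note: 0% = median of the neutral control wells and 100% = twice that signal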
# 697 NFkB inh – inhibitors of the PMA/ionomycin-induced NF-kB reporter in 697 B cells; 697 B-cell NF-kB luciferase reporter, 16 h; inhibition, % at 4 µM; 0.33% of 330,000 active; in the data active = inhibition above about 35%
# T cruzi inh – T. cruzi replication inhibition | 1.4% of 300,000 active | AID 1885 | T. cruzi beta-gal in NIH3T3, luminescence, 90 h | inhibition, % (test concentration not listed);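 active = mean inhibition across valid replicates above about 55%, limit read from the data; inconclusive = mean below that limit but half or more replicates reach it; inactive = mean below it, under half of replicates reach it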;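 note: signal also drops with host cell toxicity which is not excluded here; 0% = plate median of DMSO wells and 100% = zero luminescence signal; higher percent means less beta-gal luminescence so fewer parasites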
#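 Read-out: Parasite load inhibition, % | Test system: Mouse NIH/3T3 fibroblasts infected with β-gal-expressing T. cruzi Tulahuen C4 | Amount: 5,000 cells/well | Medium: DMEM, 2% fetal bovine serum | Signal: GalScreen β-gal luminescence, detergent lysis, 60 min | Timing: 3 h attach, ≥90 h co-culture | Also added: Tulahuen C4 trypomastigotes, 5000/well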
# GPR7 antag – antagonists of human GPR7 (neuropeptides B/W receptor 1). P48145. GPR7-expressing cells, fluorescence antagonist assay. inhibition, % at 4.4 µM. 1.1% of 290,000 active. AID 1861; in the data active = inhibition above about 16%, passing the limit was not always enough;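 note: cells stimulated with the agonist NPW; 0% = agonist with vehicle and 100% = vehicle without agonist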
# Target sequence (P48145 whole entry, looked up): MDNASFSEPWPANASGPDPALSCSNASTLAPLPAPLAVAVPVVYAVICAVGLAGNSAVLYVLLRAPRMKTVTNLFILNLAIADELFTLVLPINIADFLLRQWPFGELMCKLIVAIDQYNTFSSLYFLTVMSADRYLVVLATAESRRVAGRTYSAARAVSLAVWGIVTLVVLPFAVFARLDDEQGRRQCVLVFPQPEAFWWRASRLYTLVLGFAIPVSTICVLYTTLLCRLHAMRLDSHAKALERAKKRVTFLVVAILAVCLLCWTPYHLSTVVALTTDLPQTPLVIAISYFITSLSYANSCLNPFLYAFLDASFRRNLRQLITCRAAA
# HSF1 inh – HSF1 inhibition. NIH3T3-HGL HSE-luciferase, MG132-induced, luminescence 8 h; stronger effect = lower value. 0.77% of 300,000 active. activity change, negative = inhibition, % at 7.5 µM (by protocol);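 active = more than half of replicate wells show activity change below -50%, luminescence cut by over half; inconclusive = some wells, but at most half, below -50%; inactive = no replicate well below -50%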;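 note: luciferase reports HSF-1 transcriptional activity via heat shock element; 0% = median of DMSO wells and -100% = zero luminescence signal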
# The depositor's hits bear a star; ? = inconclusive; . = no result shown.
SMILES,Jurkat NFkB inh,HSF1 activator,697 NFkB inh,T cruzi inh,GPR7 antag,HSF1 inh
Fc1ccc(Nc2ccnc(Nc3ccc(F)cc3)n2)cc1,-72,72*,-91,38,12,32
OC(CNCCc1ccccc1)COc1ccc(OCC(O)CNCCc2ccccc2)cc1 (stereo not drawn),48,-2,6,41,32*,-2
Clc1ccc(-c2c[n+](Cc3cccc(Cl)c3)c3n2CCC3)cc1,3,3,-5,60*,3,-2
COc1cc(C(=O)NNC(=O)COc2cccc(F)c2)ccc1OCC(=O)N1CCOCC1,9,.,5,.,.,.
COc1cc(/C=C2/CCC/C(=C\c3cc(O)c(OC)c(Cl)c3)C2=O)cc(Cl)c1O,-3,204*,-37,12,0,168
O=[N+]([O-])c1nn(-c2ccccc2)[n+]([O-])c1N1CCN(c2ccccc2F)CC1,1,6,-8,57*,-11,-3
O=S(=O)(Nc1cccc(-n2cnnn2)c1)c1cccc(Cl)c1,15,1,-10,-7,-1,-1
O=C(Cn1c(NCCCO)nc2ccccc21)c1ccc(Cl)cc1Cl,-18,5,-19,-6,5,-3
COc1ccc(Nc2nc(N)nc(CSc3nc(C)cc(C)n3)n2)cc1,14,-92,-2,-1,-1,-89*
COc1ccc(NS(=O)(=O)c2cc(NC(=O)c3cccc(OCc4c(C)noc4C)c3)ccc2OC)cc1,24,57*,-2,19,11,18
O=[N+]([O-])c1ccc(S(=O)(=O)N2CCN(C3CCN(Cc4ccccc4)CC3)CC2)cc1,1,-10,5,?,0,-4
CC(=O)Nc1sc(C)c(C)c1C(=O)OCCOc1ccccc1,-24,62*,-27,-5,-11,31
Cc1c(C(=O)Nc2cc(S(=O)(=O)N3CCOCC3)ccc2N2CCOCC2)oc2ccccc12,8,-11,1,75*,-5,-8
Oc1ccc(/C=N/Nc2cc(N3CCCC3)nc(N3CCCC3)n2)cc1,13,7,-22,53,-13,3
C/C(CC1CC(C)OC1=O)=N\NC(N)=S (stereo not drawn),5,-7,13,-9,3,-10
CCN(CC)C(=O)CSC1=N/C(=C/c2ccco2)C(=O)N1c1ccc(OC)c(Cl)c1,5,67*,-1,-2,7,45
CN(CCO)c1cc(NCCCN2CCC(Cc3ccccc3)CC2)c2nonc2c1[N+](=O)[O-],4,3,6,65*,-10,-1
CCOc1cc2sc(N3CCC(C(=O)NCCCN4CCCC4=O)CC3)nc2cc1Br,-14,2,-50,11,-4,1
C#C[C@]1(O)CC[C@H]2[C@@H]3CCC4=Cc5oncc5C[C@]4(C)[C@H]3CC[C@@]21C,20,-7,-1,18,.,-2
O=C(/C=C/c1cccs1)Nc1nncs1,-28,1,-4,-22,-3,7
CC(=O)Nc1cc2ccccc2oc1=O,3,-26,-9,-1,-7,-4
O=C(Nc1ccc([N+](=O)[O-])cc1)Nc1ccc(Cl)cc1F,-8,4,-29,-8,9,4
CCc1nc2cccnc2n1-c1ccc(CC(=O)O)cc1,-6,-13,0,-11,-26,-5
Cc1cc(C(=O)N(C)CC2CCCN(CCc3ccc(F)cc3)C2)c(C)o1 (stereo not drawn),22,-13,11,56*,-19,1
S=C(NCCc1ccccc1)Nc1ccc(Cl)cc1,-29,49,-43,-15,-12,21
SMILES,Jurkat NFkB inh,HSF1 activator,697 NFkB inh,T cruzi inh,GPR7 antag,HSF1 inh
C[C@H](NC(=O)Cc1ccccc1)C(=O)N1CCC2(CC1)NCCc1[nH]cnc12,4,4,-14,-10,-13,0
COc1cc(-c2nnc(SCC(=O)N(C)C3CCS(=O)(=O)C3)o2)cc(OC)c1OC (stereo not drawn),4,-1,13,-11,-9,-6
CC(C)[C@H](NC(=O)OC(C)(C)C)c1nnc(S(=O)(=O)Cc2c(F)cccc2Cl)o1,-8,46,-24,-56,.,37
COc1cccc(CC(=O)N2CCN(c3ccccc3[N+](=O)[O-])CC2)c1,-1,24,0,12,8,10
O=c1ccc2ccc(OCc3ccccc3)cc2o1,-68,59*,-87,-2,36,14
COc1ccc(NC(=O)c2cccc(Cn3cc(Br)c([N+](=O)[O-])n3)c2)c(C)c1,14,6,8,68*,-13,6
O=C(/C=C/c1ccc(N2CCCCC2)c([N+](=O)[O-])c1)c1ccc(O)cc1,-37,75*,-108,17,-9,86
Brc1ccc(CSc2nnc(-c3ccccn3)n2Cc2ccco2)cc1,42,145*,-32,7,18*,105
COc1ccc(CCC(=O)Nc2cc3c4c(c2)CCC(=O)N4CCC3)cc1,4,-7,15,-10,.,-1
O=C(CCN1CCN(S(=O)(=O)c2cccc([N+](=O)[O-])c2)CC1)Nc1ccccc1F,7,-15,6,17,16,-1
COc1ccc(-n2nnnc2SCC(=O)NC2CCS(=O)(=O)C2)cc1 (stereo not drawn),4,.,11,.,.,.
Cc1ccc(/C=[N+](\[O-])c2ccc(N(C)C)cc2)c2nsnc12,-6,-61,-8,28,-12,-57*
CCOc1ccccc1C1N=C(c2ccc(OC)cc2)CC(c2ccccc2O)N1 (stereo not drawn),-71,130*,-32,-20,0,94
Cc1cccc(NC(=O)NC2CCCc3ccccc32)c1 (stereo not drawn),8,21,-26,18,-2,6
CCC(C)NCCOCCOc1ccc(F)cc1 (stereo not drawn),0,15,13,55*,13,-2
NC(=O)CSC1=N/C(=C\c2ccco2)C(=O)N1c1ccc(OC(F)F)cc1,12,72*,16,7,-14,53
Cc1cc2oc(=O)cc(Cn3ccnc3)c2cc1O,3,-30,-28,-19,2,-12
O=C1OC(NC(=O)c2ccccc2)C(n2cc(CO)nn2)=C1Cl (stereo not drawn),-8,-67,-23,0,6,-62*
CCCS(=O)(=O)c1nc(S(=O)(=O)c2ccc(Cl)cc2)c(N2CCC(O)CC2)s1,-9,-7,-17,-17,-3,1
CCCc1nn(C)c(C(=O)Nc2ccccc2)c1Cl,-114,12,-182,-9,6,-1
C#CCn1cc(/C=N/Nc2nc3ccccc3[nH]2)c2ccccc21,-26,370*,-52,37,8,288
Cc1ccn(S(=O)(=O)c2ccc(N3CCCC3=O)cc2)n1,0,9,-2,-1,3,12
CC(=O)c1cccc(CN2CCCC(C(=O)c3ccc4c(c3)OCO4)C2)c1 (stereo not drawn),3,-17,-4,43,10,1
O=C(CSc1cccc[n+]1[O-])c1cc(Cl)ccc1Cl,-20,170*,-16,53,-9,122
CC(NC(=O)CN(C)CC(=O)Nc1cccc(F)c1)c1ccccc1 (stereo not drawn),-10,.,-12,.,.,.
